In ChEMBL document CHEMBL1123469, “Synthesis and activity of 6-aryl-3-(hydroxypolymethyleneamino)pyridazines in animal models of epilepsy” (1986):

What was measured:
Format in all cases: functional
Mus musculus [1] = experiment: Evaluated for Bicuculline-induced lethality (anticonvulsant activity) when administered orally in mice.; conditions: po
In short: (§1)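 Female Swiss albino CD1 mice (18-23 g), oral dosing (20 mL/kg); test compounds dissolved in dilute HCl (pH 3), reference drugs suspended in 5% gum tragacanth. Bicuculline challenge, scoring protection from seizures and from lethality. […] Weakly active agents reported as percent protected at the stated dose.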

Mus musculus [2] = experiment: Compound was evaluated for the sedative property by the rotarod test at 150 mg/kg
In short: (§2)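 Motor coordination was tested on the rotorod in groups of 10 female Swiss CD1 mice (18-23 g). Drug or vehicle was given orally, test compounds in dilute HCl (pH 3), 60 min before testing.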

Mus musculus [3] = experiment: Evaluated for anticonvulsant activity when administered orally in mice by Maximal electroshock (MES).; conditions: po
In short: (§3)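 Female Swiss CD1 mice (18-23 g), groups of 10, were dosed orally at 20 mL/kg. Test compounds were given in dilute HCl (pH 3) and references in 5% gum tragacanth, 60 min before a 60-V alternating current for 0.3 s through corneal electrodes. Protection meant abolition of the hindlimb tonic extensor component.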

Mus musculus [4] = experiment: Evaluated for Bicuculline-induced seizures (anticonvulsant activity) when administered orally in mice.; conditions: po
In short: (§4)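 Female Swiss CD1 mice (18-23 g) were dosed orally at 20 mL/kg, test compounds in dilute HCl (pH 3) and references in gum tragacanth. Protection against bicuculline- or pentylenetetrazole-induced clonic/tonic seizures and lethality was scored.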

Mus musculus [5] = experiment: Compound was evaluated for the sedative property by the rotarod test at 20 mg/kg; in short: as §2
Mus musculus [6] = experiment: Compound was evaluated for anticonvulsant activity when administered 10 mg/kg orally in mice Maximal electroshock (MES); conditions: route oral; in short: as §3
Mus musculus [7] = experiment: Compound was evaluated for the sedative property by the rotarod test at 10 mg/kg; in short: as §2
Mus musculus [8] = experiment: Compound was evaluated for Bicuculline-induced seizures (anticonvulsant activity) when administered 10 mg/kg orally in mice; conditions: route oral; in short: as §1
Mus musculus [9] = experiment: Compound was evaluated for the sedative property by the rotarod test at 1 mg/kg; in short: as §2
Mus musculus [10] = experiment: Compound was evaluated for anticonvulsant activity when administered 1 mg/kg orally in mice Maximal electroshock (MES); conditions: route oral; in short: as §3
Mus musculus [11] = experiment: Compound was evaluated for Bicuculline-induced seizures (anticonvulsant activity) when administered 1 mg/kg orally in mice; conditions: route oral; in short: as §1
Papio hamadryas = species on record: Papio hamadryas; experiment: Antagonist activity to generalized seizures Photically induced seizures in senegalese Papio papio baboons
In short: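 Naturally photosensitive baboons of both sexes (4-7 kg) were dosed orally, test compounds in dilute HCl (pH 3) and references in 5% gum tragacanth, at 4 mL/kg. They were photically stimulated at hourly intervals afterwards, and the myoclonic response was graded after Killam. Threshold active dose is the first dose that protected at least two of four animals for at least 2 h.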

Mus musculus [12] = experiment: Compound was evaluated for Bicuculline-induced seizures (anticonvulsant activity)when administered orally in mice; conditions: po; in short: as §1
Mus musculus [13] = experiment: Anticonvulsant activity in Maximal electroshock (MES) when administered orally in mice; conditions: po; in short: as §3
Rattus norvegicus = species on record: Rattus norvegicus; experiment: Antagonist activity to generalized seizures kindled amygdaloid seizures in rats
In short: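 Male Sprague-Dawley rats (200-500 g), groups of 10, carried platinum electrodes in the right basolateral amygdala. They counted as kindled after stage-5 seizures on 3 consecutive days at 30-90 μA. A control stimulation was followed by an oral dose (5 mL/kg) and restimulation 1 h later. After-discharge duration and Racine seizure stage were compared with vehicle.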

Mus musculus [14] = experiment: Anticonvulsant activity in tonic seizures when administered orally in mice; conditions: po
Mus musculus [15] = experiment: Compound was evaluated for the sedative properties by the rotarod test when 100 mg/Kg was administered in mice; in short: as §2
Mus musculus [16] = experiment: Anticonvulsant activity in Clonic seizures when administered orally in mice; conditions: po; in short: as §4
Mus musculus [17] = experiment: Compound was evaluated for Bicuculline-induced lethality (anticonvulsant activity) when administered 20 mg/Kg orally in mice; in short: as §1

OC1CCN(c2ccc(-c3cc(Cl)ccc3Cl)nn2)CC1 gave an ED50 (Mus musculus [1]) of 101 mg/kg and a Protected (Mus musculus [2]) of 10%.
O=C1CCN(c2ccc(-c3ccc(Cl)cc3Cl)nn2)CC1 was tested, and the ED50 (Mus musculus [1]) was 7 mg/kg, the ED50 (Mus musculus [3]) was 5 mg/kg and the ED50 (Mus musculus [4]) was 7.3 mg/kg. For the same compound, the Protected (Mus musculus [5]) was 50%.
Work on OC1CCN(c2ccc(-c3ccccn3)nn2)CC1 yielded a Protected (Mus musculus [6]) of 0%, a Protected (Mus musculus [7]) of 20% and a Protected (Mus musculus [8]) of 0%.
In the case of CN(C)C(=O)OC1CCN(c2ccc(-c3ccc(Cl)cc3Cl)nn2)CC1, the Protected (Mus musculus [9]) is reported as 20%, the Protected (Mus musculus [10]) is reported as 66% and the Protected (Mus musculus [11]) is reported as 30%.
O=C1NC(=O)C(c2ccccc2)(c2ccccc2)N1 [PHENYTOIN] showed a Threshold active dose (Papio hamadryas) of 50 mg/kg, an ED50 (Mus musculus [12]) of 11 mg/kg and an ED50 (Mus musculus [13]) of 23 mg/kg. For the same compound, the Threshold active dose (Rattus norvegicus) was 20 mg/kg, the ED50 (Mus musculus [14]) was 7 mg/kg and the Protected (Mus musculus [15]) was 30%. For the same compound, the ED50 (Mus musculus [16]) was greater than 80 mg/kg and the Protected (Mus musculus [17]) was 25%.
